Compound activity deposited in PubChem by several laboratories.
FGF22 binding = FGF22 (human) thermal shift binding. AID 651658. activity (Tm shift, normalised), % at 9.99 µM. Q9HCT0. 340,000 compounds, 1.5% hits. recombinant FGF22 thermal shift, SYPRO orange fluorescence; percent of sucrose octasulfate shift, DMSO zero;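 active = mean Tm shift, scaled 0 neutral to 100 positive control, at about 1.3% or above, every replicate too, limit read from the data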
Target sequence (Q9HCT0 whole entry, looked up): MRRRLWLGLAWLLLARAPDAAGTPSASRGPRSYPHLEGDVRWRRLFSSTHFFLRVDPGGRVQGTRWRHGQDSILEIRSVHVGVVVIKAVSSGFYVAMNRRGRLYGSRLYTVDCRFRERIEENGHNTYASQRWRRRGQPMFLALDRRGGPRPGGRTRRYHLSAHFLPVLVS
NS3 helicase inh = blocks Hepatitis C virus NS3 helicase unwinding; inhibition, % at 10.9 µM; 290,000 compounds, 0.56% hits; NS3 helicase DNA unwinding, Cy5 molecular beacon fluorescence;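 active = inhibition above the mean of all tested compounds plus 3 SD, set per campaign, cut at about 35% in these data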;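 note: 0% = DMSO wells and 100% = thioflavine S control wells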
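Measured by: Cy5 fluorescence, 0 and 60 min reads / Assay system: NS3 helicase fragment of HCV / Control set: low DMSO, high thioflavine S at 110 µM / Times: 1 h reaction at 25 °C, ATP-initiated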
GRIN3A LBD mod = NR3A (human) ligand-binding domain modulation; NR3A LBD differential scanning fluorimetry, Tm shift; 0% = protein alone, 100% = glycine-bound protein; Tm shift relative to glycine control, % at 25 µM; 340,000 compounds, 2.5% hits;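 active = melting temperature shift of at least 10% of the positive control shift, at one fixed dose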
ZTA counter = blocks Epstein-Barr virus ZTA, an EBNA-1 counter-screen; P03206; ZTA-DNA binding, fluorescence polarization; inhibition, % at 11 µM; 320,000 compounds, 0.15% hits; in the data active = inhibition above about 33%
Target sequence (P03206 whole entry, looked up): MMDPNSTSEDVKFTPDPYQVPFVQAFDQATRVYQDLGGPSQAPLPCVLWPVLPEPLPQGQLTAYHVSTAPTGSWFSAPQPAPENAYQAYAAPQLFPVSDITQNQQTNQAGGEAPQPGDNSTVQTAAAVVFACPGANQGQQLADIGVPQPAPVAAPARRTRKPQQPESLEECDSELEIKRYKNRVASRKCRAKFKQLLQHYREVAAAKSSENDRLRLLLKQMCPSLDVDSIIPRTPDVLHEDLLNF
EBNA-1 inhibitor = blocks EBNA-1 binding to DNA. EBNA-1 DNA binding, fluorescence polarization. 300,000 compounds, 0.34% hits. inhibition, % at 14.8 µM; in the data active = inhibition above about 28%
FID counter = fluorescent intercalator displacement, NS3 helicase counter-screen | DNA fluorescent intercalator displacement, fluorescence | inhibition, % at 7.9 µM | 290,000 compounds, 0.17% hits | AID 1845; in the data active = inhibition above about 37%;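 note: 0% = vehicle and 100% = reference compound; higher means more ethidium bromide displaced from hairpin DNA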
EBNA-1 confirm = EBNA-1 (EBV) inhibition, confirmation; shares compounds with EBNA-1 inhibitor; Recombinant EBNA-1 DBD, Cy5-DNA fluorescence polarization; inhibition, % at 14.8 µM; 830 compounds, 35% hits; AID 2292;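 active = mean inhibition across replicates above a set limit taken from the earlier primary screen, cut at about 28% in these data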;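 note: plate controls were EBNA-1 protein with DMSO for no effect and wells lacking EBNA-1 for full effect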
ZTA DNA inh trip = counter-screen for EBNA-1 inhibitors: Epstein-Barr virus ZTA inhibitors, triplicate; inhibition, % at 11.1 µM; shares compounds with EBNA-1 inhibitor; 830 tested, under 10 active; Zta-ZRE DNA binding, Cy5 fluorescence polarization;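 active = mean inhibition over triplicates above a set limit taken from the primary EBNA-1 screen, cut at about 37% in these data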;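 note: purified full length Zta protein with Cy5 labeled ZRE DNA probe; 0% = Zta with DMSO and 100% = wells lacking Zta protein; inhibitors lower polarization by freeing the labeled DNA probe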
* = called active by the depositor; . = no result shown. Sampled rows, rich in hits. Any-hit rate of the full collection: about 3.6%.

SMILES | FGF22 binding | NS3 helicase inh | GRIN3A LBD mod | ZTA counter | EBNA-1 inhibitor | FID counter | EBNA-1 confirm | ZTA DNA inh trip
Cc1ccc(C(=O)Nc2ccc3c(c2)OCO3)cc1Cl | 0.1 | -1.9 | . | 7.3 | 11.3 | -5.8 | . | .
O=C(Nc1ccc(NC(=O)c2ccccc2O)cc1)Nc1ccc(F)cc1F | 0.0 | -11.2 | 31.2* | -8.4 | 38.2* | 1.7 | 9.9 | -9.3
CCOc1ccc(C(=O)NCCCCNC(=O)c2ccc(OCC)cc2)cc1 | 0.1 | -9.0 | 14.9* | -5.9 | 28.1* | -25.0 | 25.1 | 0.3
CC(=O)N(C)C[C@H]1Oc2cc(C3=CCCC3)ccc2S(=O)(=O)N([C@@H](C)CO)C[C@H]1C | 0.3 | . | . | . | . | . | . | .
COc1ccc(/C(C)=N\Nc2nc(-c3ccccc3)cc(=O)[nH]2)cc1 | 0.1 | -2.0 | 8.4 | 7.7 | 41.7* | -3.9 | 19.9 | 5.1
COc1ccccc1-c1cc(C(F)(F)F)nc(NCc2ccco2)n1 | . | 6.5 | -5.6 | 26.0 | 39.8* | -9.8 | 0.2 | 3.4
CC1C=NC(S(=O)(=O)N2CC[C@@H]3[C@H]2c2cc(-c4cccc(F)c4)ccc2N(C)[C@H]3CO)=N1 (some centres not stated) | -1.1 | . | . | . | . | . | . | .
COc1ccc(CNC(=O)CCCCCn2c(SCC#N)nc3cc4c(cc3c2=O)OCO4)cc1 | . | 10.8 | -0.2 | 8.0 | 38.3* | -9.8 | 5.8 | 12.4
CCn1c(SCC(=O)NCCc2ccccc2)nc2c([nH]c3ccccc32)c1=O | 0.0 | -7.6 | -4.5 | 11.0 | 41.8* | -13.9 | 7.1 | 6.3
Cc1ccc(N=Nc2ccc(O)c(/C=N\NC(=O)c3ccc(N)cc3)c2)cc1C | . | 9.3 | 0.9 | -2.6 | 37.6* | -2.9 | -5.5 | 23.1
COc1ccc(CNC(=O)N(C)C[C@H]2OCc3ccccc3-c3c(n(C)c4ccccc34)C(=O)N([C@@H](C)CO)C[C@@H]2C)cc1 | 0.1 | . | . | . | . | . | . | .
CC(C)NC(=O)Nc1ccc2c(c1)C(=O)N([C@H](C)CO)C[C@H](C)[C@H](CN(C)CC1CCCCC1)O2 | 0.1 | . | . | . | . | . | . | .
COc1cccc(N2CC(O)=C(c3nc4ccccc4c(=O)[nH]3)C2=N)c1 | . | 0.8 | -0.7 | -16.6 | 66.8* | -13.4 | 124.5* | 0.8
COc1ccc(NC(=O)N(C)C[C@H]2OCc3cn(nn3)CCCC(=O)N([C@@H](C)CO)C[C@H]2C)cc1 | -0.2 | . | . | . | . | . | . | .
O=S(=O)(N[C@H]1CC[C@@H](CCn2cc(C3(O)CCCC3)nn2)O[C@@H]1CO)c1ccccc1 | 0.1 | . | . | . | . | . | . | .
COc1ccccc1C(=O)Nc1ccc(-c2nnn(CC(=O)NCc3ccco3)n2)cc1 | 0.0 | -2.4 | 0.8 | 3.0 | 42.0* | -3.3 | 51.9* | 19.1
Cc1cc(Cl)ccc1Oc1ncnc2onc(C)c12 | 0.1 | 15.8 | 1.5 | 12.3 | -0.2 | -1.6 | . | .
O=C([C@H]1[C@H](CO)[C@H]2Cn3c(ccc(-c4cccnc4)c3=O)[C@@H]1N2CCC(F)(F)F)N1CCCCC1 | 0.0 | . | . | . | . | . | . | .
CCN1C(=O)C(CC(=O)Nc2ccc(OC)cc2)N(CCc2ccccc2)C1=S (configuration not stated) | -0.5 | -4.2 | -0.8 | -10.3 | 6.5 | -18.9 | . | .
Cn1c(CNC(=O)c2ccc(Cl)c(Cl)c2)nnc1SCC(=O)Nc1sc2c(c1C#N)CCCC2 | . | 1.6 | 3.3 | 8.8 | 30.9* | -10.1 | 38.9* | -8.1
O=C(CCC(=O)Nc1ccc(Br)cc1)N/N=C/c1ccc(O)cc1 | -0.1 | 5.2 | 0.5 | 10.9 | 28.2* | -1.2 | 1.4 | 6.9
O=S(=O)(Nc1cc(Sc2cccc3cccnc23)c(O)c2ccccc12)c1ccc(F)cc1 | 0.1 | -2.5 | 0.6 | 17.1 | 32.7* | -9.7 | 9.9 | 3.4
Cc1ccccc1NC(=O)Cc1nc(COC(=O)c2cc(Cl)ccc2O)cs1 | 0.0 | -13.3 | -5.1 | -7.0 | 32.7* | -29.3 | 10.5 | 5.2
COc1ccc(CN(C)C[C@H]2Oc3c(NS(=O)(=O)c4cccs4)cccc3C(=O)N([C@@H](C)CO)C[C@H]2C)cc1 | 0.1 | . | . | . | . | . | . | .
